Assay results reported in ChEMBL document CHEMBL3745600, “2-Amino-thiophene derivatives present antileishmanial activity mediated by apoptosis and immunomodulation in vitro” (Eur J Med Chem, 2015).
Activity calls are given as the source filed them. The rule behind the calls is not given here.

Tests used:
[1] = test system: Peritoneal macrophage cell; assay: Immunomodulatory activity in Swiss mouse peritoneal macrophages infected with promastigotes form of Leishmania amazonensis IFLA/BR/67/PH8 assessed as increase of IL-10 production at 6.25 to 25 uM after 72 hrs by sandwich ELISA; format: functional, cell-based
Summary of the method: (§1)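 Supernatants came from infected macrophages treated for 72 h at 37°C, 5% CO₂. TNF-α, IL-12 and IL-10 were measured by sandwich ELISA at 450 nm against murine recombinant cytokine standards. NO was estimated as nitrite by the Griess reaction at 540 nm against a sodium nitrite standard. LPS (10 mg/L) served as positive control. Three experiments were run in triplicate.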

Leishmania amazonensis [2] = assay: Antileishmanial activity against promastigotes of Leishmania amazonensis IFLA/BR/67/PH8 assessed as induction of late apoptosis using Annexin-V/PI staining at IC50 after 4 hrs by flow cytometry (reference value: 12.05%); format: functional
Leishmania amazonensis [3] = assay: Antileishmanial activity against promastigotes of Leishmania amazonensis IFLA/BR/67/PH8 assessed as viable cells using Annexin-V staining at 4 times IC50 after 4 hrs by flow cytometry (reference value: 77%); format: functional
[4] = test system: Peritoneal macrophage cell; assay: Immunomodulatory activity in Swiss mouse peritoneal macrophages infected with promastigotes form of Leishmania amazonensis IFLA/BR/67/PH8 assessed as increase of TNFalpha production at 6.25 to 25 uM after 72 hrs by sandwich ELISA; format: functional, cell-based; summary of the method: as §1
[5] = Selectivity index, ratio of CC50 for Swiss mouse peritoneal macrophages to EC50 for axenic amastigotes of Leishmania amazonensis IFLA/BR/67/PH8
Summary of the method: (§2)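 Promastigote values came from haemocytometer counts after 72 h at 25°C. Axenic amastigote values came from MTT readings after 24 h at 32°C, using amastigotes differentiated at pH 4.6. All 50% values were obtained by probit regression.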

[6] = Ratio of compound CC50 to meglumine antimoniate CC50 for Swiss mouse peritoneal macrophages; format: ADME, cell-based, Peritoneal macrophage cell
Leishmania amazonensis [7] = assay: Antileishmanial activity against promastigotes of Leishmania amazonensis IFLA/BR/67/PH8 assessed as induction of DNA fragmentation at 1 to 4 times IC50 after 24 hrs by agarose gel electrophoresis; format: functional, organism-based
Summary of the method: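 Genomic DNA was extracted with phenol/chloroform and run on agarose with GelRed (1:500) for 1 h at […]. Fragmentation was viewed under UV as a qualitative read-out.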

[8] = Selectivity index, ratio of HC50 for human RBC to IC50 for promastigotes of Leishmania amazonensis IFLA/BR/67/PH8; summary of the method: as §2
Leishmania amazonensis [9] = assay: Antileishmanial activity against promastigotes of Leishmania amazonensis IFLA/BR/67/PH8 after 72 hrs by Neubauer haemocytometer counting; settings: IFLA/BR/67/PH8, 72 h
Leishmania amazonensis [10] = assay: Antileishmanial activity against promastigotes of Leishmania amazonensis IFLA/BR/67/PH8 assessed as induction of necrosis using Annexin-V-FITC/PI staining at 4 times IC50 after 4 hrs by flow cytometry (reference value: 2.6%); format: functional
Leishmania amazonensis [11] = assay: Antileishmanial activity against promastigotes of Leishmania amazonensis IFLA/BR/67/PH8 assessed as viable cells using Annexin-V staining at IC50 after 4 hrs by flow cytometry (reference value: 77%); format: functional
Leishmania amazonensis [12] = assay: Antileishmanial activity against promastigotes of Leishmania amazonensis IFLA/BR/67/PH8 assessed as induction of necrosis using Annexin-V-FITC/PI staining at 2 times IC50 after 4 hrs by flow cytometry (reference value: 2.6%); format: functional
Leishmania amazonensis [13] = assay: Antileishmanial activity against promastigotes of Leishmania amazonensis IFLA/BR/67/PH8 assessed as induction of early apoptosis using Annexin-V staining at 4 times IC50 after 4 hrs by flow cytometry (reference value: 8.3%); format: functional
Leishmania amazonensis [14] = assay: Antileishmanial activity against axenic amastigotes of Leishmania amazonensis IFLA/BR/67/PH8 infected in Swiss mouse peritoneal macrophages assessed as reduction of survival rate after 72 hrs by light microscopy analysis; format: functional, organism-based
Summary of the method: (§3)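 Peritoneal macrophages were plated on glass coverslips at 1 x 10^6 cells/mL in supplemented RPMI 1640 and allowed to adhere for 2 h at 34°C, 5% CO₂. They were infected for 3 h with stationary-phase promastigotes at 10 parasites per macrophage, washed with PBS, then exposed to compound for 24 or 72 h. Coverslips were fixed and Panoptic-stained, and 300 macrophages per coverslip were counted by light microscopy. EC50 was derived by probit regression.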

Leishmania amazonensis [15] = assay: Antileishmanial activity against promastigotes of Leishmania amazonensis IFLA/BR/67/PH8 assessed as induction of late apoptosis using Annexin-V/PI staining at 4 times IC50 after 4 hrs by flow cytometry (reference value: 12.05%); format: functional
[16] = Ratio of compound HC50 to meglumine antimoniate HC50 for human RBC; format: ADME, cell-based; settings: erythrocyte
Leishmania amazonensis [17] = assay: Antileishmanial activity against promastigotes of Leishmania amazonensis IFLA/BR/67/PH8 assessed as induction of necrosis using Annexin-V-FITC/PI staining at IC50 after 4 hrs by flow cytometry (reference value: 2.6%); format: functional
[18] = test system: Peritoneal macrophage cell; assay: Immunomodulatory activity in Swiss mouse peritoneal macrophages infected with promastigotes form of Leishmania amazonensis IFLA/BR/67/PH8 assessed as increase of IL-12 production at 6.25 to 25 uM after 72 hrs by sandwich ELISA; format: functional, cell-based; summary of the method: as §1
[19] = Selectivity index, ratio of CC50 for Swiss mouse peritoneal macrophages to IC50 for promastigotes of Leishmania amazonensis IFLA/BR/67/PH8; format: functional; summary of the method: as §2
Leishmania amazonensis [20] = assay: Antileishmanial activity against axenic amastigotes of Leishmania amazonensis IFLA/BR/67/PH8 after 24 hrs by MTT assay; settings: IFLA/BR/67/PH8, 24 h
Leishmania amazonensis [21] = assay: Antileishmanial activity against axenic amastigotes of Leishmania amazonensis IFLA/BR/67/PH8 infected in Swiss mouse peritoneal macrophages assessed as reduction of survival rate after 24 hrs by light microscopy analysis; format: functional, organism-based; summary of the method: as §3
[22] = Cytotoxicity against Swiss mouse peritoneal macrophages after 24 hrs by MTT assay; format: cell-based, Peritoneal macrophage cell
Summary of the method: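 Macrophages were collected from Swiss mice 5 days after thioglycollate (3%) elicitation. About 1 x 10^6 cells per well were incubated in RPMI 1640 with 10% heat-inactivated FBS and compound for 24 h at 37°C, 5% CO₂. MTT was added for 4 h, followed by 10% SDS, and absorbance was read at 540 nm. CC50 was obtained by probit regression.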

Leishmania amazonensis [23] = assay: Antileishmanial activity against promastigotes of Leishmania amazonensis IFLA/BR/67/PH8 assessed as induction of early apoptosis using Annexin-V staining at IC50 after 4 hrs by flow cytometry (reference value: 8.3%); format: functional
[24] = Selectivity index, ratio of HC50 for human RBC to IC50 for axenic amastigotes of Leishmania amazonensis IFLA/BR/67/PH8; summary of the method: as §2
[25] = Toxicity in human RBC assessed as induction of hemolytic activity after 1 hr by spectrometer analysis; format: cell-based, Erythrocyte; settings: red blood cells (RBC)
Summary of the method: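 A 5% suspension of human erythrocytes in PBS was mixed 4:1 with serial compound dilutions and incubated 1 h at 37°C. The reaction was stopped with PBS (pH 7.2) and spun 10 min at 1000 x g, and supernatant absorbance was read at 540 nm. Haemolysis was expressed relative to a drug-free blank and to water-induced total lysis. HC50 was obtained by probit regression.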

Leishmania amazonensis [26] = assay: Antileishmanial activity against promastigotes of Leishmania amazonensis IFLA/BR/67/PH8 assessed as induction of early apoptosis using Annexin-V staining at 2 times IC50 after 4 hrs by flow cytometry (reference value: 8.3%); format: functional
Leishmania amazonensis [27] = assay: Antileishmanial activity against promastigotes of Leishmania amazonensis IFLA/BR/67/PH8 assessed as induction of late apoptosis using Annexin-V/PI staining at 2 times IC50 after 4 hrs by flow cytometry (reference value: 12.05%); format: functional

IC50 (Leishmania amazonensis [9]): 3.37 µM | Ratio [16]: > 14800
Compound: N#Cc1c(/N=C/c2cc3cc(Br)ccc3[nH]2)sc2c1CCCC2
Activity [1]: inactive | Activity (Leishmania amazonensis [2]): 12.5% | Activity (Leishmania amazonensis [3]): 15.8% | Activity [4]: Active | Ratio CC50/EC50 [5]: 6.12 | selectivity ratio [6]: 840 | Activity (Leishmania amazonensis [7]): Active | Selectivity Index [8]: > 237 | Activity (Leishmania amazonensis [10]): 51.9% | Activity (Leishmania amazonensis [11]): 76.7% | Activity (Leishmania amazonensis [12]): 21.7% | Activity (Leishmania amazonensis [13]): 5.03% | Activity (Leishmania amazonensis [14]): Dose-dependent effect | Activity (Leishmania amazonensis [15]): 27.2% | Activity (Leishmania amazonensis [17]): 3.5% | Activity [18]: Active | Ratio CC50/IC50 [19]: 33.6 | EC50 (Leishmania amazonensis [20]): 18.5 µM | Activity (Leishmania amazonensis [21]): Dose-dependent effect | CC50 at 24 h [22]: 113 µM | Activity (Leishmania amazonensis [23]): 7.1% | Selectivity Index [24]: > 43.2 | HC50 at 1 h [25]: > 800 µM | Activity (Leishmania amazonensis [26]): 5.2% | Activity (Leishmania amazonensis [27]): 28.5%
